# Reference: publication PMC7856040 (ChemMedChem, 2020)
# Experiments:
# [1] = biological target: AeKir (Aedes aegypti, UniProt L0EQS9); experiment: fluorescence-based in vitro thallium; format: cell-based; details: HEK293
# How it was run: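 Fluorescence thallium-flux read-out in HEK293 cells expressing AeKir under tetracycline induction. Signals normalized to baseline Tl+ flux in the same line left uninduced by tetracycline. IC50 is the mean ± SEM of at least three independent experiments. Percent inhibition is taken at the highest concentration tested.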
# [2] = test system: first instar (LVP or PR) Ae. aegypti; experiment: larval toxicity concentration response curve; format: in vivo
# [3] = test system: first instar (Liverpool, LVP) Ae. aegypti; experiment: larvae toxicity screen, small molecules added to the rearing water; format: in vivo; details: for mortality at 48 h compared to VU854: 100 μM, first instar LVP larvae, one-way ANOVA, Dunnett's test; for mortality at 100 µM: Aedes aegypti, 48 h, read-out: mortality at 48 h
SMILES,inhibition at 30000 µM [1] [%],also measured
"O=[N+]([O-])c1ccc(N2CCN(S(=O)(=O)c3ccc(F)cc3)CC2)cc1F [Compound 8, 1-(3-fluoro-4-nitrophenyl)-4-((4-fluorophenyl)sulfonyl)piperazine]",100,"times more potent against the LVP strain (versus PR) ([2]; CRC, 48 h): ~ 2 times; mortality at 48 h compared to VU854 [3]: significantly greater mortality; mortality at 100 µM [3]: 100%"
"O=[N+]([O-])c1ccc(N2CCN(S(=O)(=O)c3ccc(F)cc3)CC2)cc1NCc1ccco1 [Compound 9a, 5-(4-((4-fluorophenyl)sulfonyl)piperazin-1-yl)-N-(furan-2-ylmethyl)-2-nitroaniline]",96,
"Cc1cc(CNc2cc(N3CCN(S(=O)(=O)c4ccc(F)cc4)CC3)ccc2[N+](=O)[O-])no1 [Compound 9f, 5-(4-((4-fluorophenyl)sulfonyl)piperazin-1-yl)-N-((5-methylisoxazol-3-yl)methyl)-2-nitroaniline]",109,
"Cc1nnc(CNc2cc(N3CCN(S(=O)(=O)c4ccc(F)cc4)CC3)ccc2[N+](=O)[O-])o1 [Compound 9g, 5-(4-((4-fluorophenyl)sulfonyl)piperazin-1-yl)-N-((5-methyl-1,3,4-oxadiazol-2-yl)methyl)-2-nitroaniline]",110,
"O=[N+]([O-])c1ccc(N2CCN(S(=O)(=O)c3ccc(F)cc3)CC2)cc1NCc1nccs1 [Compound 9h, 5-(4-((4-fluorophenyl)sulfonyl)piperazin-1-yl)-2-nitro-N-(thiazol-2-ylmethyl)aniline]",97,
"CC(Nc1cc(N2CCN(S(=O)(=O)c3ccc(F)cc3)CC2)ccc1[N+](=O)[O-])c1nccs1 (stereo not shown) [Compound 9i, 5-(4-((4-fluorophenyl)sulfonyl)piperazin-1-yl)-2-nitro-N-(1-(thiazol-2-yl)ethyl)aniline]",107,
"Cc1ncc(CNc2cc(N3CCN(S(=O)(=O)c4ccc(F)cc4)CC3)ccc2[N+](=O)[O-])s1 [Compound 9j, 5-(4-((4-fluorophenyl)sulfonyl)piperazin-1-yl)-N-((2-methylthiazol-5-yl)methyl)-2-nitroaniline]",111,
"O=[N+]([O-])c1ccc(N2CCN(S(=O)(=O)c3ccc(F)cc3)CC2)cc1NCc1ncco1 [Compound 9k, 5-(4-((4-fluorophenyl)sulfonyl)piperazin-1-yl)-2-nitro-N-(oxazol-2-ylmethyl)aniline]",98,
"CC(Nc1cc(N2CCN(S(=O)(=O)c3ccc(F)cc3)CC2)ccc1[N+](=O)[O-])c1ncco1 (stereo not shown) [Compound 9l, 5-(4-((4-fluorophenyl)sulfonyl)piperazin-1-yl)-2-nitro-N-(1-(oxazol-2-yl)ethyl)aniline]",109,
"O=[N+]([O-])c1ccc(N2CCN(S(=O)(=O)c3ccc(F)cc3)CC2)cc1NCc1cnco1 [Compound 9m, 5-(4-((4-fluorophenyl)sulfonyl)piperazin-1-yl)-2-nitro-N-(oxazol-5-ylmethyl)aniline]",99,
"Cc1cnc(CNc2cc(N3CCN(S(=O)(=O)c4ccc(F)cc4)CC3)ccc2[N+](=O)[O-])o1 [Compound 9n, 5-(4-((4-fluorophenyl)sulfonyl)piperazin-1-yl)-N-((5-methyloxazol-2-yl)methyl)-2-nitroaniline]",100,mortality at 48 h compared to VU854 [3]: similarly efficacious as VU854
"Cc1ncc(CNc2cc(N3CCN(S(=O)(=O)c4ccc(F)cc4)CC3)ccc2[N+](=O)[O-])o1 [Compound 9o, 5-(4-((4-fluorophenyl)sulfonyl)piperazin-1-yl)-N-((2-methyloxazol-5-yl)methyl)-2-nitroaniline]",106,
"O=[N+]([O-])c1ccc(N2CCN(S(=O)(=O)c3ccc(F)cc3)CC2)cc1NCc1ncon1 [Compound 9p, N-((1,2,4-oxadiazol-3-yl)methyl)-5-(4-((4-fluorophenyl)sulfonyl)piperazin-1-yl)-2-nitroaniline]",109,"mortality at 100 µM ([2]; Aedes aegypti, 48 h, read-out: maximal mortality within 48 h): ~50%; pathology observed in treated larvae ([2]; contiguous trail of excrement from midgut beyond the rectum): constipation or excretory failure; mortality at 48 h compared to VU854 [3]: significantly greater mortality; mortality at 100 µM [3]: 99%"
"Cc1nc(CNc2cc(N3CCN(S(=O)(=O)c4ccc(F)cc4)CC3)ccc2[N+](=O)[O-])no1 [Compound 9q, 5-(4-((4-fluorophenyl)sulfonyl)piperazin-1-yl)-N-((5-methyl-1,2,4-oxadiazol-3-yl)methyl)-2-nitroaniline]",109,mortality at 48 h compared to VU854 [3]: similarly efficacious as VU854
"O=[N+]([O-])c1ccc(N2CCN(S(=O)(=O)c3ccc(F)cc3)CC2)cc1NCc1ccon1 [Compound 9r, 5-(4-((4-fluorophenyl)sulfonyl)piperazin-1-yl)-N-(isoxazol-3-ylmethyl)-2-nitroaniline]",99,
"Cc1nnc(CNc2cc(N3CCN(S(=O)(=O)c4ccc(F)cc4)CC3)ccc2[N+](=O)[O-])s1 [Compound 9s, 5-(4-((4-fluorophenyl)sulfonyl)piperazin-1-yl)-N-((5-methyl-1,3,4-thiadiazol-2-yl)methyl)-2-nitroaniline]",61,mortality at 48 h compared to VU854 [3]: similarly efficacious as VU854
"O=[N+]([O-])c1ccc(N2CCN(S(=O)(=O)c3ccc(F)cc3)CC2)cc1NCc1cc2ccccc2o1 [Compound 9t, N-(benzofuran-2-ylmethyl)-5-(4-((4-fluorophenyl)sulfonyl)piperazin-1-yl)-2-nitroaniline]",10,
"O=[N+]([O-])c1ccc(N2CCN(S(=O)(=O)c3ccc(F)cc3)CC2)cc1NCc1nc2ccccc2o1 [Compound 9u, N-(benzo[d]oxazol-2-ylmethyl)-5-(4-((4-fluorophenyl)sulfonyl)piperazin-1-yl)-2-nitroaniline]",29,
